According to PMC10455042 (Biochemical engineering journal, 2023):
Where a SMILES comes first, the peptide text is derived from it. [ ]: non-standard residue; d: D form.

Legend:
[1] = RWRWR peptide alone; cited from earlier work
N2a cells = assay: alamarBlue cell viability assay; assay type: cell-based; conditions: 24 h
Procedure, shortened: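 N2a cells in MEM with 10% cosmic calf serum, plated at 1×10^4 cells/well two days before the assay, then PBS-washed. Exposed to increasing peptide concentrations (up to 200 µM) for 24 h at 37 °C, ECB-washed, then given alamarBlue in serum-free medium for 4 h at 37 °C. Fluorescence read at ex 532/[…], normalised to no-peptide control (F/C), triplicate average.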

[2] = Peptide degradation assay in N2a lysates; assay type: in vitro ADME; conditions: 2 mg/mL N2a lysates, 37°C; HPLC, intact peptide
Tau = assay: Western blotting analysis of Tau levels in N2a cells treated with PROTACs; assay type: cell-based; conditions: N2a cells pre-treated with 10 μM PYR-41 for one hour, then co-incubated with 200 μM peptide for 12 h; western blot
[3] = flow cytometry; cited from earlier work

Molecule	Peptide remaining after 2 hours (previously reported) [1]	Effect on cell viability (N2a cells)	Resistance to degradation in N2a lysates [2]	Decrease in Tau signal on co-incubation with E1 inhibitor PYR-41 (Tau)	Uptake (previously published) [3]
RWVRWpGRWIRQ [RWRWR]	approximately 80%				
CC[C@H](C)[C@H](NC(=O)[C@H](Cc1c[nH]c2ccccc12)NC(=O)[C@H](CCCNC(=N)N)NC(=O)CNC(=O)[C@H]1CCCN1C(=O)[C@@H](NC(=O)[C@H](CCCNC(=N)N)NC(=O)[C@@H](NC(=O)[C@H](Cc1c[nH]c2ccccc12)NC(=O)[C@H](CCCNC(=N)N)NC(C)=O)C(C)C)C(C)C)C(=O)N[C@@H](CCCNC(=N)N)C(=O)N[C@@H](CCC(N)=O)C(=O)N[C@@H](Cc1ccc(O)cc1)C(=O)N[C@@H](CCC(N)=O)C(=O)N[C@@H](CCC(N)=O)C(=O)N[C@@H](Cc1ccc(O)cc1)C(=O)N[C@@H](CCC(N)=O)C(=O)N[C@@H](CC(=O)O)C(=O)N[C@@H](C)C(=O)N[C@H](C(=O)N[C@@H](C)C(=O)N[C@@H](CC(=O)O)C(=O)N[C@@H](CCC(=O)O)C(=O)N[C@@H](CCC(N)=O)C(=O)NCC(N)=O)[C@@H](C)O [Peptide 2] (Ac-RWVRV[dP]GRWIRQYQQYQDATADEQG-NH2)		minimal effects on cell viability	more resistant to degradation than its unstructured counterpart Peptide 1	decrease is negated	
CC[C@H](C)[C@H](NC(=O)[C@H](Cc1ccc(O)cc1)NC(=O)[C@@H]1CCCN1C(=O)[C@H](C)NC(=O)[C@H](CC(C)C)NC(=O)[C@H](C)NC(=O)[C@H](CO)NC(=O)CNC(=O)[C@H](CO)NC(=O)CNC(=O)CNC(=O)[C@H](CCC(N)=O)NC(=O)[C@H](CCC(=O)O)NC(=O)[C@H](CC(=O)O)NC(=O)[C@H](C)NC(=O)[C@@H](NC(=O)[C@H](C)NC(=O)[C@H](CC(=O)O)NC(=O)[C@H](CCC(N)=O)NC(=O)[C@H](Cc1ccc(O)cc1)NC(=O)[C@H](CCC(N)=O)NC(=O)[C@H](CCC(N)=O)NC(=O)[C@H](Cc1ccc(O)cc1)NC(C)=O)[C@@H](C)O)C(=O)N1CCC[C@H]1C(=O)N[C@H](CCCNC(=N)N)C(=O)N[C@H](CCCNC(=N)N)C(=O)N[C@H](CCCNC(=N)N)C(=O)N[C@H](CCCNC(=N)N)C(=O)N[C@H](CCCNC(=N)N)C(=O)N[C@H](CCCNC(=N)N)C(=O)N[C@H](CCCNC(=N)N)C(=O)N[C@H](CCCNC(=N)N)C(N)=O [Peptide 1] (Ac-YQQYQDATADEQGGSGSALAPYIP[dR][dR][dR][dR][dR][dR][dR][dR]-NH2)		minimal effects on cell viability			time-dependent uptake
